Converted amounts (≈) assume the structure as drawn.
How the values were obtained:
[1] = system: Staphylococcus aureus (MTCC 96); assay: Antibacterial activity; format: cell-based; details: MTCC96, read-out: MIC, S. aureus
Method in brief: (§1)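 Screened by a standard method against S. aureus MTCC 96, B. subtilis MTCC 121, E. coli MTCC 1652 and P. aeruginosa MTCC 741. Ciprofloxacin was the reference antibiotic. Only compounds active at 100 μg/mL went on to MIC determination.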

[2] = system: Escherichia coli (MTCC 1652); assay: Antibacterial activity; format: cell-based; details: for MIC, E. coli: E. coli (MTCC 1652); for MIC: Escherichia coli, MTCC1652, read-out: MIC, E. coli
Method in brief: as §1

[3] = system: Pseudomonas aeruginosa (MTCC 741); assay: Antibacterial activity; format: cell-based; details: for MIC, P. aeruginosa: P. aeruginosa (MTCC 741); for MIC: Pseudomonas aeruginosa, MTCC741, read-out: MIC, P. aeruginosa
Method in brief: as §1

[4] = system: Bacillus subtilis (MTCC 121); assay: Antibacterial activity; format: cell-based; details: MTCC121, read-out: MIC, B. subtilis
Method in brief: as §1

Aspergillus niger = assay: Antifungal activity; format: cell-based; details: read-out: MIC, A. niger
Method in brief: (§2)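 Run by the poison food technique against Aspergillus niger and Aspergillus flavus. Fluconazole was the reference drug.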

Aspergillus flavus = assay: Antifungal activity; format: cell-based; details: read-out: MIC, A. flavus
Method in brief: as §2

[5] = system: carrageenan induced edema; assay: Anti-inflammatory activity, carrageenan induced rat paw edema; format: in vivo, Wistar rats; details: inhibition of edema, rats
Method in brief: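 Used the Winter et al. paw oedema method in Wistar rats of either sex (160–200 g), housed six per cage and acclimatised 48 h. Percent inhibition of oedema was calculated at 1, 2, 3 and 4 h. Diclofenac served as the standard drug.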

Row | MIC [1] [mg/L] | MIC, E. coli [2] | MIC [2] [mg/L] | MIC, P. aeruginosa [3] | MIC [3] [mg/L] | MIC [4] [mg/L] | MIC (Aspergillus niger) [mg/L] | MIC (Aspergillus flavus) [mg/L] | SMILES | % Inhibition ± SEM After 1 h [5] | % Inhibition ± SEM After 2 h [5] | % Inhibition ± SEM After 3 h [5] | % Inhibition ± SEM After 4 h [5]
1 | 50 (≈ 130 µM) | did not show any inhibition | > 100 | did not show any inhibition | > 100 | 50 (≈ 130 µM) | 50 (≈ 130 µM) | > 100 | O=C1OC(c2ccc3ccccc3c2)=CC1=Cc1cc2ccccc2nc1Cl [Compound 5a, 3-[(2-Chloroquinolin-3-yl)methylene]-5-(naphthalene-2-yl)furan-2(3H)-one] | 67 ± 0.14^∗∗ % | 62 ± 0.11^∗∗ % | 46 ± 0.26% | 57 ± 0.27^∗∗ %
2 | 25 (≈ 62.8 µM) | did not show any inhibition | > 100 | did not show any inhibition | > 100 | 50 (≈ 126 µM) | 50 (≈ 126 µM) | > 100 | Cc1ccc2nc(Cl)c(C=C3C=C(c4ccc5ccccc5c4)OC3=O)cc2c1 [Compound 5c, 3-[(2-Chloro-6-methylquinolin-3-yl)methylene]-5-(naphthalene-2-yl)furan-2(3H)-one] | 69 ± 0.12^∗∗ % | 66 ± 0.25^∗∗ % | 47 ± 0.17% | 59 ± 0.12^∗∗ %
3 | 25 (≈ 61 µM) |  | > 100 |  | > 100 | 50 (≈ 122 µM) | 25 (≈ 61 µM) | 50 (≈ 122 µM) | O=C1OC(c2ccc(-c3ccccc3)cc2)=CC1=Cc1cc2ccccc2nc1Cl [Compound 5e, 3-[(2-Chloroquinolin-3-yl)methylene]-5-(biphenyl-4-yl)furan-2(3H)-one] | 63 ± 0.09^∗ % | 60 ± 0.22^∗∗ % | 53 ± 0.18% | 59 ± 0.12^∗∗ %
4 | 12.5 (≈ 28.1 µM) |  | 50 (≈ 113 µM) |  | > 100 | 25 (≈ 56.3 µM) | 25 (≈ 56.3 µM) | 25 (≈ 56.3 µM) | O=C1OC(c2ccc(-c3ccccc3)cc2)=CC1=Cc1cc2cc(Cl)ccc2nc1Cl [Compound 5f, 3-[(2,6-Dichloroquinolin-3-yl)methylene]-5-(biphenyl-4-yl)furan-2(3H)-one] | 63 ± 0.13^∗∗ % | 58 ± 0.21^∗∗ % | 53 ± 0.17% | 58 ± 0.12^∗∗ %
5 | 25 (≈ 59 µM) | did not show any inhibition | > 100 | did not show any inhibition | > 100 | 50 (≈ 118 µM) | 50 (≈ 118 µM) | 50 (≈ 118 µM) | Cc1ccc2nc(Cl)c(C=C3C=C(c4ccc(-c5ccccc5)cc4)OC3=O)cc2c1 [Compound 5g, 3-[(2-Chloro-6-methylquinolin-3-yl)methylene]-5-(biphenyl-4-yl)furan-2(3H)-one] | 67 ± 0.12^∗∗ % | 62 ± 0.11^∗∗ % | 46 ± 0.33% | 56 ± 0.06^∗∗ %
6 | 25 (≈ 65.3 µM) |  | > 100 |  | 50 (≈ 131 µM) | 25 (≈ 65.3 µM) | 25 (≈ 65.3 µM) | 25 (≈ 65.3 µM) | O=C1NC(c2ccc3ccccc3c2)=CC1=Cc1cc2ccccc2nc1Cl [Compound 6a, 3-[(2-Chloroquinolin-3-yl)methylene]-5-(naphthalene-2-yl)-1H-pyrrol-2(3H)-one] | 64 ± 0.06^∗ % | 53 ± 0.18^∗∗ % | 49 ± 0.10% | 36 ± 0.32%
7 | 12.5 (≈ 31.5 µM) |  | > 100 |  | 50 (≈ 126 µM) | 12.5 (≈ 31.5 µM) | 25 (≈ 63 µM) | 12.5 (≈ 31.5 µM) | Cc1ccc2nc(Cl)c(C=C3C=C(c4ccc5ccccc5c4)NC3=O)cc2c1 [Compound 6c, 3-[(2-Chloro-6-methylquinolin-3-yl)methylene]-5-(naphthalene-2-yl)-1H-pyrrol-2(3H)-one] | 32 ± 0.02% | 55 ± 0.22^∗∗ % | 47 ± 0.24% | 42 ± 0.20%
8 | 6.25 (≈ 14.6 µM) |  | 12.5 (≈ 29.2 µM) |  | 12.5 (≈ 29.2 µM) | 6.25 (≈ 14.6 µM) | 6.25 (≈ 14.6 µM) | 12.5 (≈ 29.2 µM) | O=C1NC(c2ccc3ccccc3c2)=CC1=Cc1cc2cc([N+](=O)[O-])ccc2nc1Cl [Compound 6d, 3-[(2-Chloro-6-nitroquinolin-3-yl)methylene]-5-(naphthalene-2-yl)-1H-pyrrol-2(3H)-one] | 58 ± 0.25^∗ % | 60 ± 0.22^∗∗ % | 29 ± 0.16% | 48 ± 0.15^∗ %
9 | 12.5 (≈ 30.6 µM) |  | > 100 |  | 50 (≈ 122 µM) | 50 (≈ 122 µM) | 50 (≈ 122 µM) | 25 (≈ 61.1 µM) | O=C1NC(c2ccc(-c3ccccc3)cc2)=CC1=Cc1cc2ccccc2nc1Cl [Compound 6e, 3-[(2-Chloroquinolin-3-yl)methylene]-5-(biphenyl-4-yl)-1H-pyrrol-2(3H)-one] | 38 ± 0.21% | 48 ± 0.21^∗∗ % | 44 ± 0.33% | 35 ± 0.32%
10 | 6.25 (≈ 14.1 µM) |  | 50 (≈ 113 µM) |  | 25 (≈ 56.4 µM) | 6.25 (≈ 14.1 µM) | 6.25 (≈ 14.1 µM) | 12.5 (≈ 28.2 µM) | O=C1NC(c2ccc(-c3ccccc3)cc2)=CC1=Cc1cc2cc(Cl)ccc2nc1Cl [Compound 6f, 3-[(2,6-Dichloroquinolin-3-yl)methylene]-5-(biphenyl-4-yl)-1H-pyrrol-2(3H)-one] | 48 ± 0.13% | 63 ± 0.27^∗∗ % | 25 ± 0.34% | 42 ± 0.20%
11 | 25 (≈ 59.1 µM) |  | 50 (≈ 118 µM) |  | 50 (≈ 118 µM) | 12.5 (≈ 29.6 µM) | 25 (≈ 59.1 µM) | 12.5 (≈ 29.6 µM) | Cc1ccc2nc(Cl)c(C=C3C=C(c4ccc(-c5ccccc5)cc4)NC3=O)cc2c1 [Compound 6g, 3-[(2-Chloro-6-methylquinolin-3-yl)methylene]-5-(biphenyl-4-yl)-1H-pyrrol-2(3H)-one] | 52 ± 0.08^∗ % | 48 ± 0.24^∗∗ % | 25 ± 0.17% | 36 ± 0.19%
12 | 6.25 (≈ 13.8 µM) |  | 25 (≈ 55.1 µM) |  | 25 (≈ 55.1 µM) | 12.5 (≈ 27.5 µM) | 25 (≈ 55.1 µM) | 25 (≈ 55.1 µM) | O=C1NC(c2ccc(-c3ccccc3)cc2)=CC1=Cc1cc2cc([N+](=O)[O-])ccc2nc1Cl [Compound 6h, 3-[(2-Chloro-6-nitroquinolin-3-yl)methylene]-5-(biphenyl-4-yl)-1H-pyrrol-2(3H)-one] | 58 ± 0.19^∗ % | 58 ± 0.05^∗∗ % | 50 ± 0.18% | 48 ± 0.15^∗ %
13 | 50 (≈ 106 µM) |  | 25 (≈ 52.9 µM) |  | > 100 | > 100 | 50 (≈ 106 µM) | > 100 | O=C1C(=Cc2cc3ccccc3nc2Cl)C=C(c2ccc3ccccc3c2)N1Cc1ccccc1 [Compound 7a, 1-Benzyl-3-[(2-chloroquinolin-3-yl)methylene]-5-(naphthalene-2-yl)-1H-pyrrol-2(3H)-one] | 52 ± 0.13^∗ % | 62 ± 0.27^∗∗ % | 28 ± 0.34% | 57 ± 0.13^∗∗ %
14 | 25 (≈ 51.3 µM) |  | 50 (≈ 103 µM) |  | > 100 | 50 (≈ 103 µM) | 50 (≈ 103 µM) | 25 (≈ 51.3 µM) | Cc1ccc2nc(Cl)c(C=C3C=C(c4ccc5ccccc5c4)N(Cc4ccccc4)C3=O)cc2c1 [Compound 7c, 1-Benzyl-3-[(2-chloro-6-methylquinolin-3-yl)methylene]-5-(naphthalene-2-yl)-1H-pyrrol-2(3H)-one] | 78 ± 0.12^∗∗ % | 71 ± 0.28^∗∗ % | 57 ± 0.25^∗ % | 61 ± 0.21^∗∗ %
15 | 50 (≈ 100 µM) | did not show any inhibition | > 100 | did not show any inhibition | > 100 | > 100 | 50 (≈ 100 µM) | > 100 | O=C1C(=Cc2cc3ccccc3nc2Cl)C=C(c2ccc(-c3ccccc3)cc2)N1Cc1ccccc1 [Compound 7e, 1-Benzyl-3-[(2-chloroquinolin-3-yl)methylene]-5-(biphenyl-4-yl)-1H-pyrrol-2(3H)-one] | 78 ± 0.12^∗∗ % | 51 ± 0.11^∗∗ % | 44 ± 0.08% | 41 ± 0.08%
16 | 6.25 (≈ 18.9 µM) |  | 6.25 (≈ 18.9 µM) |  | 6.25 (≈ 18.9 µM) |  |  |  | O=C(O)c1cn(C2CC2)c2cc(N3CCNCC3)c(F)cc2c1=O [Standard-1, Ciprofloxacin, reference compound] |  |  |  | 
17 |  |  |  |  |  | 6.25 (≈ 20.4 µM) | 6.25 (≈ 20.4 µM) | 6.25 (≈ 20.4 µM) | OC(Cn1cncn1)(Cn1cncn1)c1ccc(F)cc1F [Standard-2, Fluconazole, reference compound] |  |  |  | 
